Results as given in publication PMC10209927 (Russian Journal of General Chemistry, 2023).

Tests used:
aldose reductase (ALR2) = aldose reductase (ALR2) (Homo sapiens, UniProt P15121); test: In vitro aldose reductase; format: biochemical
In short: (§1)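 Enzymes isolated and purified by earlier reported methods, ALR1 at 2.19 μg/well and ALR2 at 1.85 μg/well. Test compound (20 µL of 1 mM solution) was preincubated with the enzyme in 100 mM KH2PO4, pH 6.2, at 37°C for 10 min. Then substrate (50 mM as added) and NADPH (0.5 mM as added) were introduced. OD340 was read after 30 min. % inhibition = 100 − (A test/A control × 100). IC50 ± SEM was determined for compounds with >50% inhibition.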

[1] = target: T1, aldehyde reductase (ALR1) (Homo sapiens, UniProt P14550); test: In vitro aldehyde reductase; format: biochemical
T1 sequence (P14550 1-325): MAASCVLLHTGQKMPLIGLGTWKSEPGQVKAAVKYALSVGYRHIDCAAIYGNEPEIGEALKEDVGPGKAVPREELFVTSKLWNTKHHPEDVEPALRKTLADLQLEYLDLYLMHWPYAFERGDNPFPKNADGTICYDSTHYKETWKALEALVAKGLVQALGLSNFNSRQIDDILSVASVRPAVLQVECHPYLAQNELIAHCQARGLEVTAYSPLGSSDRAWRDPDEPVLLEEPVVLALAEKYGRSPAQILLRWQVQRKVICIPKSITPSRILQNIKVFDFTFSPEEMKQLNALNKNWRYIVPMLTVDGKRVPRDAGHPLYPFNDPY
In short: as §1

Row | Compound | IC50 (aldose reductase (ALR2)) | IC50 [1]
1 | O=C1N=C(Nc2ccccc2)S/C1=C\c1ccccc1OCc1cn(Cc2cccc(Cl)c2)nn1 [Compound 9b, (Z)-5-(2-{[1-(3-Chlorobenzyl)-1H-1,2,3-triazol-4-yl]methoxy}benzylidene)-2-(phenylamino)thiazol-4(5H)-one] | 28 ± 1.23 µM | 90 ± 0.56 µM
2 | O=C1N=C(Nc2ccccc2)S/C1=C\c1ccccc1OCc1cn(Cc2ccc(Cl)cc2)nn1 [Compound 9c, (Z)-5-(2-{[1-(4-Chlorobenzyl)-1H-1,2,3-triazol-4-yl]methoxy}benzylidene)-2-(phenylamino)thiazol-4(5H)-one] | 10 ± 1.56 µM | –
